# Source: PMC4263960 (Pediatric blood & cancer, 2013)
# Read-outs that look alike come from different tables or passages of the source.
# How the values were obtained:
# [1] = tested on: OS-17 osteosarcoma xenograft; assay: PPTP in vivo xenograft testing, OS-17; design: species or system mice; details: 1 mg/kg IP, Day 21 or earlier
# [2] = tested on: Rh18 EMB rhabdomyosarcoma xenograft; assay: PPTP in vivo xenograft testing, Rh18; design: species or system mice
# [3] = tested on: ALL-17 ALL B-precursor xenograft; assay: PPTP in vivo xenograft testing, ALL-17; design: species or system mice
# [4] = tested on: Rh30 ALV rhabdomyosarcoma xenograft; assay: PPTP in vivo xenograft testing, Rh30; design: species or system mice
# [5] = tested on: ALL-4 ALL B-precursor xenograft; assay: PPTP in vivo xenograft testing, ALL-4; design: species or system mice
# CHLA-258 cell line = assay: DIMSCAN in vitro cytotoxicity testing, CHLA-258; assay type: cell-based
# Outline: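 Test compound incubated with cells of a 24-line pediatric cancer panel for 96 h at 0.1 nM to 1 μM, then assessed by DIMSCAN. Relative IC50 (rIC50) derived per line. Panel comparison value is the panel rIC50 divided by the rIC50 of each cell line.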
# [6] = tested on: PPTP in vitro cell line panel; assay: DIMSCAN in vitro cytotoxicity testing, panel summary; assay type: cell-based
# [7] = tested on: CHLA-79 neuroblastoma xenograft; assay: PPTP in vivo xenograft testing, CHLA-79; design: species or system mice
# [8] = tested on: GBM2 glioblastoma xenograft; assay: PPTP in vivo xenograft testing, GBM2; design: species or system mice
# [9] = cited from earlier work
# TC-71 Ewing xenograft = assay: PPTP in vivo xenograft testing, TC-71; design: species or system mice
# [10] = 1 mg/kg IP Q4Dx3 repeated at Day 21
# [11] = 1.5 mg/kg IP Q4Dx3 repeated at Day 21
smiles,measurement,setting,value
C=C1C[C@@H]2CC[C@@]34C[C@H]5O[C@H]6[C@@H](O3)[C@H]3O[C@H](CC[C@@H]3O[C@H]6[C@H]5O4)CC(=O)C[C@@H]3[C@@H](OC)[C@@H](C[C@H](O)CN)O[C@H]3C[C@H]3O[C@@H](CC[C@@H]1O2)C[C@@H](C)C3=C [Eribulin],Tumor volume T/C,[1],0.25
same,EFS activity,[2]; 1 mg/kg IP,"Int (Intermediate activity = criteria (a) and (b) above, but not having a net reduction in median tumor volume for treated animals at the end of the study)"
same,Response activity,[2]; 1 mg/kg IP,Int (intermediate activity by a score of ≥2 but <6)
same,T/C volume activity,[2]; 1 mg/kg IP,Low (Low activity = T/C >0.45)
same,EFS T/C,[2]; [10],>3.2
same,Median final RTV (CD45%),[2]; [10],1.8
same,Tumor volume T/C,"[2]; 1 mg/kg IP, Day 21 or earlier",0.76
same,EFS activity,[3]; 1.5 mg/kg IP,"High (High activity requires: (a) an EFS T/C >2; (b) a significant difference in EFS distributions, and (c) a net reduction in median tumor volume for animals in the treated group at the end of treatment as compared to at treatment initiation)"
same,Response activity,[3]; 1.5 mg/kg IP,High (A high level of activity is indicated by a score of 6 or more)
same,EFS T/C,[3]; [11],>5.3
same,Median final RTV (CD45%),"[3]; CD45%, 1.5 mg/kg IP",0.0%
same,EFS activity,[4]; 1 mg/kg IP,"High (High activity requires: (a) an EFS T/C >2; (b) a significant difference in EFS distributions, and (c) a net reduction in median tumor volume for animals in the treated group at the end of treatment as compared to at treatment initiation)"
same,Response activity,[4]; 1 mg/kg IP,High (A high level of activity is indicated by a score of 6 or more)
same,T/C volume activity,[4]; 1 mg/kg IP,High (High activity = T/C ≤0.15)
same,EFS T/C,[4]; [10],>3.8
same,Median final RTV (CD45%),[4]; [10],0.0
same,Tumor volume T/C,"[4]; 1 mg/kg IP, Day 21 or earlier",0.06
same,EFS activity,[5]; 1.5 mg/kg IP,"High (High activity requires: (a) an EFS T/C >2; (b) a significant difference in EFS distributions, and (c) a net reduction in median tumor volume for animals in the treated group at the end of treatment as compared to at treatment initiation)"
same,Response activity,[5]; 1.5 mg/kg IP,High (A high level of activity is indicated by a score of 6 or more)
same,EFS T/C,[5]; [11],>4.3
same,Median final RTV (CD45%),"[5]; CD45%, 1.5 mg/kg IP",0.0%
same,IC50,"CHLA-258 cell line; 96 h, read-out: rIC50",0.5 nM
same,Panel rIC50/Line rIC50,CHLA-258 cell line; CHLA-258,0.54
same,Relative in/out%,CHLA-258 cell line; CHLA-258,−84%
same,Ymin % (observed),CHLA-258 cell line; CHLA-258,6.29%
same,"Panel rIC50/Line rIC50, maximum",[6]; maximum of PPTP cell lines,>2.74
same,"Relative in/out%, maximum",[6]; maximum of PPTP cell lines,−18%
same,"Ymin % (observed), maximum",[6]; maximum of PPTP cell lines,20.92%
same,"Panel rIC50/Line rIC50, median",[6]; median of PPTP cell lines,1.20
same,"Relative in/out%, median",[6]; median of PPTP cell lines,−89%
same,"Ymin % (observed), median",[6]; median of PPTP cell lines,1.79%
same,"Panel rIC50/Line rIC50, minimum",[6]; minimum of PPTP cell lines,0.02
same,"Relative in/out%, minimum",[6]; minimum of PPTP cell lines,−100%
same,"Ymin % (observed), minimum",[6]; minimum of PPTP cell lines,0.00%
same,IC50,"[6]; read-out: rIC50, maximum, maximum of PPTP cell lines",14.8 nM
same,IC50,"[6]; read-out: rIC50, median, median of PPTP cell lines",0.27 nM
same,IC50,"[6]; read-out: rIC50, minimum, minimum of PPTP cell lines",< 0.1 nM
same,IC50,"[6]; read-out: rIC50, most sensitive cell lines, lymphoid origin (three ALL, one ALCL, one NHL)",< 0.1 nM
same,IC50,"[6]; read-out: rIC50, other (non-neuroblastoma) PPTP cell lines",0.14 nM
same,IC50,"[6]; read-out: relative IC50 (rIC50), range, range over the PPTP cell lines",0.1 to 14.8 nM
same,EFS activity,[7]; 1 mg/kg IP,Low (Low activity = EFS T/C <2)
same,Response activity,[7]; 1 mg/kg IP,Int (intermediate activity by a score of ≥2 but <6)
same,T/C volume activity,[7]; 1 mg/kg IP,Low (Low activity = T/C >0.45)
same,EFS T/C,[7]; [10],1.9
same,Median final RTV (CD45%),[7]; [10],>4
same,Time to event,[7]; [10],13.0
same,Tumor volume T/C,"[7]; 1 mg/kg IP, Day 21 or earlier",0.71
same,EFS activity,[8]; 1 mg/kg IP,"High (High activity requires: (a) an EFS T/C >2; (b) a significant difference in EFS distributions, and (c) a net reduction in median tumor volume for animals in the treated group at the end of treatment as compared to at treatment initiation)"
same,Response activity,[8]; 1 mg/kg IP,High (A high level of activity is indicated by a score of 6 or more)
same,T/C volume activity,[8]; 1 mg/kg IP,Low (Low activity = T/C >0.45)
same,EFS T/C,[8]; [10],>3.5
same,Median final RTV (CD45%),[8]; [10],0.6
same,Tumor volume T/C,"[8]; 1 mg/kg IP, Day 21 or earlier",1.00
same,systemic exposure (AUC),"[9]; humans, 1.4 mg/m^2 dose",approximately 790 ng hour/ml
same,serum half-life,[9]; patients,37.8 h
same,Response activity,TC-71 Ewing xenograft; 1 mg/kg IP,High (A high level of activity is indicated by a score of 6 or more)
same,T/C volume activity,TC-71 Ewing xenograft; 1 mg/kg IP,Int (Intermediate activity = T/C ≤0.45 but >0.15)
same,EFS T/C,TC-71 Ewing xenograft; [10],>1.5
same,Median final RTV (CD45%),TC-71 Ewing xenograft; [10],2.3
same,Tumor volume T/C,"TC-71 Ewing xenograft; 1 mg/kg IP, Day 21 or earlier",0.19
